Experimental data taken from ChEMBL document CHEMBL1158824, “Using jasplakinolide to turn on pathways that enable the isolation of new chaetoglobosins from Phomospis asparagi” (J Nat Prod, 2005).
Calls of active or inactive are those of the source. The calls are words filed in the database; no cut-off is given here.

Tests used:
A10 [1] = assay: Antimicrofilament activity in rat A10 cells assessed as cell loss at 25 ug/ml by rhodamine-phalloidin staining; assay type: functional, cell-based
Procedure, shortened: (§1)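 A-10 rat aortic smooth muscle cells treated with compound, then fixed; microfilament network scored as loss, additional loss, total loss, or cell loss, at the concentration given in each line.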

A10 [2] = assay: Antimicrofilament activity in rat A10 cells assessed as cell loss at 15 ug/ml by rhodamine-phalloidin staining; assay type: functional, cell-based; procedure, shortened: as §1
A10 [3] = assay: Antimicrofilament activity in rat A10 cells assessed as cell loss at 10 ug/ml by rhodamine-phalloidin staining; assay type: functional, cell-based; procedure, shortened: as §1
A10 [4] = assay: Antimicrofilament activity in rat A10 cells assessed as loss of microfilament at 10 ug/ml by rhodamine-phalloidin staining; assay type: functional, cell-based; procedure, shortened: as §1
MC-38 = assay: Cytotoxicity against mouse C38 cells assessed as zone units at 15 ug/disk by disk diffusion soft agar assay; assay type: functional
Procedure, shortened: (§2)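 Disk diffusion soft agar colony formation assay at 15 μg/disk; cytotoxicity read as zone units. Cells: L1210 murine leukemia, C38 murine colon, CFU-GM normal bone marrow. Samples called solid tumor selective when the solid tumor zone exceeds the normal-cell or leukemia zone by more than 250 units.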

A10 [5] = assay: Antimicrofilament activity in rat A10 cells assessed as total loss of microfilament at 25 ug/ml by rhodamine-phalloidin staining; assay type: functional, cell-based; procedure, shortened: as §1
A10 [6] = assay: Antimicrofilament activity in rat A10 cells assessed as loss of microfilament at 15 ug/ml by rhodamine-phalloidin staining; assay type: functional, cell-based; procedure, shortened: as §1
A10 [7] = assay: Antimicrofilament activity in rat A10 cells assessed as loss of microfilament at 1 ug/ml by rhodamine-phalloidin staining; assay type: functional, cell-based; procedure, shortened: as §1
L1210 = assay: Cytotoxicity against mouse L1210 cells assessed as zone units at 15 ug/disk by disk diffusion soft agar assay; assay type: functional; procedure, shortened: as §2
A10 [8] = assay: Antimicrofilament activity in rat A10 cells assessed as loss of microfilament at 2.5 ug/ml by rhodamine-phalloidin staining; assay type: functional, cell-based; procedure, shortened: as §1
A10 [9] = assay: Antimicrofilament activity in rat A10 cells assessed as total loss of microfilament at 5 ug/ml by rhodamine-phalloidin staining; assay type: functional, cell-based; procedure, shortened: as §1
[10] = Cytotoxicity against mouse CFU-GM cells assessed as zone units at 15 ug/disk by disk diffusion soft agar assay; assay type: cell-based; procedure, shortened: as §2

| SMILES | Activity (A10 [1]) | Activity (A10 [2]) | Activity (A10 [3]) | Activity (A10 [4]) | Activity (MC-38) | Activity (A10 [5]) | Activity (A10 [6]) | Activity (A10 [7]) | Activity (L1210) | Activity (A10 [8]) | Activity (A10 [9]) | Activity [10] |
| --- | --- | --- | --- | --- | --- | --- | --- | --- | --- | --- | --- | --- |
| CC[C@@H]1C(C)=C[C@@H]2/C=C/C[C@H](C)/C=C(\C)CC/C=C/C(=O)[C@]23C(=O)N[C@@H]([C@H](C)c2c[nH]c4ccccc24)[C@H]13 | Active | Active | Active | Active | 150 Zone units | Active | Active | – | – | – | – | – |
| CC[C@@H]1C(C)=C[C@@H]2/C=C/C[C@H](C)/C=C(\C)[C@@H](O)[C@@H](O)/C=C/C(=O)[C@]23C(=O)N[C@@H]([C@H](C)c2c[nH]c4ccccc24)[C@H]13 | – | – | – | – | 400 Zone units | – | – | Active | 500 Zone units | Active | Active | 500 Zone units |
| CC[C@@H]1C(C)=C[C@@H]2/C=C/C[C@H](C)/C=C(\C)[C@@H](O)C(=O)/C=C/C(=O)[C@]23C(=O)N[C@@H]([C@H](C)c2c[nH]c4ccccc24)[C@H]13 | – | – | – | – | 350 Zone units | – | – | – | 250 Zone units | – | – | 250 Zone units |
